pIC50: −log10 of the molar value. In brackets after ≈: the same amount, converted by molar mass. Bounds are passed on as bounds.

Common to all, as to type: functional
Test [1] has as its system Pseudomonas aeruginosa. Nature of the test: Antibacterial activity against Pseudomonas aeruginosa 694 infected in immunocompetent CD-1 mouse thigh infection model assessed as log reduction in colony forming units at 5 mg/kg, iv administered twice daily at 2 hrs and 12 hrs post-infection measured 24 hrs post-drug treatment (reference value: 1.8 log10CFU). The method in brief: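 Thigh model: inoculum given intramuscularly into the right thigh on day 0. IV dosing with vehicle, test agent or comparator at 2 and 12 h postinfection. Untreated groups were harvested at 2 and 24 h. Thigh muscle was collected at 24 h postinfection, homogenized in PBS pH 7.4, diluted and plated on Brain Heart Infusion agar + 0.5% charcoal. Read-out: CFU per gram thigh.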

Test [2] concerns Escherichia coli. As to the kind of experiment: Antibacterial activity against Escherichia coli 107 ATCC 25922 assessed as bacterial growth inhibition by susceptibility testing assay. The essentials:
(§1)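 Broth microdilution MIC per CLSI in cation-adjusted Mueller Hinton broth, made fresh and held at 4 °C before testing. Medium supplemented with lysed horse blood where appropriate. Compound stocks prepared and serially diluted in sterile deionized water. Runs were accepted against QC ranges for comparator antibiotics and ATCC QC strains.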

For test [3], the system named is Stenotrophomonas maltophilia. Nature of the test: Antibacterial activity against Stenotrophomonas maltophilia 256 assessed as bacterial growth inhibition by susceptibility testing assay. The essentials: (§2)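 Medium supplemented with lysed horse blood where appropriate. Compound stocks prepared and serially diluted in sterile deionized water. Runs were accepted against QC ranges for comparator antibiotics and ATCC QC strains.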

Test [4] concerns Staphylococcus aureus. Nature of the test: Antibacterial activity against methicillin-resistant, tet(M) tetracycline-resistant Staphylococcus aureus 161 assessed as bacterial growth inhibition by susceptibility testing assay. The essentials: (§3)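 Broth microdilution MIC per CLSI in 96-well plates; compound stocks prepared and serially diluted in sterile deionized water; cation-adjusted Mueller Hinton broth prepared fresh and held at 4 °C before testing, supplemented with lysed horse blood as appropriate; runs accepted when comparator antibiotics fell within QC ranges for appropriate ATCC quality control strains.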

Test [5] concerns Klebsiella pneumoniae. Nature of the test: Antibacterial activity against Klebsiella pneumoniae 457 harboring CTX-M-15 gene assessed as bacterial growth inhibition by susceptibility testing assay. The method in brief:
as §3

In test [6] the test system is Pseudomonas aeruginosa. As to the kind of experiment: Antibacterial activity against Pseudomonas aeruginosa 555 BAA-47 assessed as bacterial growth inhibition by susceptibility testing assay. The method in brief: as §1
Test [7] concerns Burkholderia cenocepacia. As to the kind of experiment: Antibacterial activity against Burkholderia cenocepacia 240 assessed as bacterial growth inhibition by susceptibility testing assay. The essentials: as §2
Test [8] deals with Staphylococcus aureus. As to the kind of experiment: Antibacterial activity against Staphylococcus aureus 101 ATCC 29213 assessed as bacterial growth inhibition by susceptibility testing assay. The method in brief: as §1
Test [9] concerns Pseudomonas aeruginosa. As to the kind of experiment: Antitranslational activity in Pseudomonas aeruginosa 555 BAA-47 assessed as ribosomal inhibition by in vitro coupled transcription/translation assay. The method in brief: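 P. aeruginosa coupled transcription/translation reactions with a luciferase reporter, run 60 min at 37 °C. Reactions were stopped on ice for 5 min, then luciferase substrate was added and luminescence read. Percent luminescence was plotted against inhibitor concentration, and 50% inhibition versus untreated controls was taken as the IC50.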

Test [10] has as its system Pseudomonas aeruginosa. Nature of the test: Antibacterial activity against Pseudomonas aeruginosa 1145 assessed as bacterial growth inhibition by susceptibility testing assay. The essentials:
as §3

Test [11] relates to Streptococcus pneumoniae. Nature of the test: Antibacterial activity against tet(M) tetracycline-resistant Streptococcus pneumoniae 160 assessed as bacterial growth inhibition by susceptibility testing assay.
Test [12] concerns Pseudomonas aeruginosa. As to the kind of experiment: Antibacterial activity against Pseudomonas aeruginosa 1145 infected in immunocompetent BALB/c mouse lung infection model assessed as log reduction in colony forming units at 40 mg/kg, iv bid administered at 2 hrs and 12 hrs post-infection measured 24 hrs post-drug treatment. The method in brief:
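Female BALB/c mice (18−20 g) received intranasal inoculum under light anesthesia. IV treatment at 2 and 12 h postinfection, six mice per group per dose. An untreated group was harvested at 2 h. Lungs were taken 24 h after treatment start, weighed, homogenized, diluted and plated on MacConkey medium overnight at 37 °C, 5% CO2. Read-out: CFU per gram lung.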

Test [13] deals with Escherichia coli. Nature of the test: Antibacterial activity against tet(A) tetracycline-resistant Escherichia coli 155 assessed as bacterial growth inhibition by susceptibility testing assay. The method in brief:
as §3

The subject of test [14] is Enterobacter cloacae. As to the kind of experiment: Antibacterial activity against tet(A) tetracycline-resistant Enterobacter cloacae 603 assessed as bacterial growth inhibition by susceptibility testing assay. The essentials:
as §3

The test system of test [15] is Enterococcus faecium. As to the kind of experiment: Antibacterial activity against tet(M) tetracycline-resistant Enterococcus faecium 404 assessed as bacterial growth inhibition by susceptibility testing assay.
The test system of test [16] is Enterococcus faecalis. Nature of the test: Antibacterial activity against tet(M) tetracycline-resistant Enterococcus faecalis 327 assessed as bacterial growth inhibition by susceptibility testing assay. The method in brief: as §3
For test [17], the system named is Proteus mirabilis. Nature of the test: Antibacterial activity against Proteus mirabilis 385 assessed as bacterial growth inhibition by susceptibility testing assay. The method in brief:
as §1

Test [18] deals with Acinetobacter baumannii. As to the kind of experiment: Antibacterial activity against tet(B) tetracycline-resistant Acinetobacter baumannii 250 assessed as bacterial growth inhibition by susceptibility testing assay. The essentials:
as §3

The subject of test [19] is Pseudomonas aeruginosa. As to the kind of experiment: Antibacterial activity against Pseudomonas aeruginosa 694 assessed as bacterial growth inhibition by susceptibility testing assay. The method in brief:
as §1

The test system of test [20] is Pseudomonas aeruginosa. As to the kind of experiment: Ratio of tetracycline IC50 to compound IC50 for antitranslational activity in Pseudomonas aeruginosa 555 BAA-47 by in vitro coupled transcription/translation assay.
Test [21] deals with Staphylococcus aureus. As to the kind of experiment: Antibacterial activity against tet(K) tetracycline-resistant Staphylococcus aureus 158 assessed as bacterial growth inhibition by susceptibility testing assay.

As to `C[C@H]1COc2c(N3CCN(C)CC3)c(F)cc3c(=O)c(C(=O)O)cn1c23.C[C@H]1COc2c(N3CCN(C)CC3)c(F)cc3c(=O)c(C(=O)O)cn1c23.O` [LEVOFLOXACIN], the log10CFU/g in [1] turned out to be 4.5.

On to `CN(C)[C@@H]1C(O)=C(C(N)=O)C(=O)[C@@]2(O)C(O)=C3C(=O)c4c(O)c5c(c(F)c4C[C@H]3C[C@@H]12)[C@@H]1[C@@H](CCN1C)CN5` (stereo in doubt; 10c), for which the MIC in test [2] came out at 0.0625 µg/mL (≈ 0.115 µM); in test [3], 1 µg/mL (≈ 1.84 µM); in [4] it was 0.5 µg/mL (≈ 0.922 µM); in test [5], 0.5 µg/mL (≈ 0.922 µM); in test [6] it was 4 µg/mL (≈ 7.37 µM); in test [7], 8 µg/mL (≈ 14.7 µM). Further, the MIC is 0.25 µg/mL (≈ 0.461 µM) in [8]; 4 µg/mL (≈ 7.37 µM) in test [10]; “<=0.0156 ug ml-1” in test [11]; 0.5 µg/mL (≈ 0.922 µM) in test [13]; 0.5 µg/mL (≈ 0.922 µM) in [14]; 0.0625 µg/mL (≈ 0.115 µM) in [15]. Also, the MIC in test [16] was determined as 0.125 µg/mL (≈ 0.23 µM); in [17] it was 0.5 µg/mL (≈ 0.922 µM); in test [18], 2 µg/mL (≈ 3.69 µM); in [19], 8 µg/mL (≈ 14.7 µM); in [21] it was 0.0625 µg/mL (≈ 0.115 µM). Further, the pIC50 in test [9] was 6.68. Further, the log10CFU/g in [12] worked out at 4. Further, in test [20], the “Ratio IC50” value came out at 10.

As usually defined, the MIC is the least concentration at which growth counts as inhibited. The term pIC50 denotes the IC50 on a negative log10 scale, so that one unit is a factor of ten.

The values above are taken from ChEMBL document CHEMBL3580574, “Design, Synthesis, and Biological Evaluation of Hexacyclic Tetracyclines as Potent, Broad Spectrum Antibacterial Agents” (J Med Chem, 2015).
